Wee1 degr inh: Wee1 degradation inhibitors, primary screen, cell-based, HeLa, Wee1K328M-luciferase, luminescence. reporter increase, % at 5 µM. AID 1321, 2008. 220,000 compounds, 1.2% hits. HeLa Luc-Wee1K328M stability; 100% = proteasome inhibitor MG132 effect. Wee1-like protein kinase (Homo sapiens), P30291;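 active = activation above the mean of all tested compounds plus 3 SD, set per screening run, cut at about 8.8% in these data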;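 also: cells exposed to compound for 20 h before luminescence read; 0% = DMSO alone and 100% = MG132 at 30 µM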
FLuc inh counter: firefly luciferase enzyme inhibitors, primary screen, artefact control for luciferase-based inhibitor screens, biochemical, luminescence, ATPLite; Luciferin 4-monooxygenase (Photinus pyralis), P08659; 10 min; inhibition, % at 10 µM; 200,000 compounds, 1.5% hits;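 active = inhibition above about 50% when tested at 10 µM, limit read from the data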
PPC-1+TRAIL kill: compounds killing PPC-1 cancer cells with TRAIL present, primary screen, TRAIL potentiator project, ATPLite luminescence, uHTS; PPC-1 cells + TRAIL, ATPLite viability luminescence; cell killing (% activity), % at 4 µM or 5 µM; 220,000 compounds, 0.41% hits; AID 1443, 2008;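 active = cell killing above 50% in the first pass at 4 µM, then a duplicate retest at 5 µM averaging 50% or more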;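 also: plate controls were cells with TRAIL plus DMSO for no effect and medium-only wells lacking cells for full effect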
FLuc stim CS: FLuc activators, initial screening, artefact control for FLuc-dependent activation tests, biochemical, ATPlite luminescence; Luciferin 4-monooxygenase (Photinus pyralis), P08659; activation factor at 10 µM; ATPlite luciferase biochemical, 10 min; 0 = ATP-free wells, 1 = DMSO control; 200,000 tested, under 10 active;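 active = luciferase activation factor, scaled between plate controls, of at least 2 with compound at 10 µM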
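System: luciferase plus luciferin reagent, cell-free; medium: PBS as buffer for the ATP substrate; dosing: test compounds dosed from 2 mM stocks in 100% DMSO; timing: 10 min post-reagent at room temperature; measured by: luminescence measurement of luciferase light output; evaluation: luciferase activation, seen as luminescence increase over controls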
PKD1 inh: inhibitors of human PKD1 kinase, biochemical, fluorescence polarization. inhibition, % (test concentration not listed). Serine/threonine-protein kinase D1 (Homo sapiens), Q15139. AID 797, 2007. 200,000 compounds, 0.056% hits. PKD1 kinase fluorescence polarization assay; in the data active = inhibition above about 50%
TRAIL sens C8: viability loss with TRAIL in NB7+C8 cells, primary screen, TRAIL sensitizer project, cell-based, ATPlite luminescence; AID 624354, 2012; 360,000 compounds, 1% hits; inhibition (viability loss, TRAIL sensitization), % at 10 µM;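 active = compounds causing at least 50% loss of cell viability in the single-dose screen, relative to plate controls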
Numbers without * were called inactive; · = not tested or not shown; ! = repeats disagree. Shown are actives, neighbours in structure and some others; about 2.2% of the full set was active somewhere.

SMILES | Wee1 degr inh | FLuc inh counter | PPC-1+TRAIL kill | FLuc stim CS | PKD1 inh | TRAIL sens C8
COc1ccc(-c2ccc(SCc3ccccn3)nn2)cc1OC | 9 | 0 | 12 | 1 | 3 | 4
COc1ccc(-c2nn(-c3ccccc3)cc2CNC(=O)c2cccc([N+](=O)[O-])c2)cc1 | -2 | 4 | 6 | 1 | 6 | 13
COc1ccc(Br)c(C(=O)N2CCN(S(=O)(=O)/C=C/c3ccccc3)CC2)c1 | 0 | -10 | -1 | 1.1 | 5 | 1
N#C/C(=C/c1ccc([N+](=O)[O-])cc1)C(N)=O | 11* | -9 | 3 | 1.1 | -1 | -3
CCCCCCCNC(=O)C1(CC2CC(c3ccc(Cl)cc3)=NO2)CCNCC1 (configuration not stated) | · | · | · | · | · | 71*
CCCCOc1ccc(S(=O)(=O)NC(=O)C2(C)CCN2C(=O)c2cccc(F)c2)cc1 (configuration not stated) | · | · | · | · | · | -11
Nc1ccc2nc(-c3cccnc3)[nH]c2c1 | -2 | 12 | 16 | 0.9 | -13 | -2
COC(=O)CSc1nc2cc(C)ccc2cc1C#N | -3 | -1 | 42 | 1 | -36 | 56*
COc1cccc(/C=N/Nc2c(Cl)cncc2Cl)c1O | · | · | · | · | · | 9
CCNC(=O)C1(C)CCCN(C(=O)c2sccc2C)C1 (configuration not stated) | · | · | · | · | · | 7
N#C/C(=C\c1cc([N+](=O)[O-])ccc1Cl)C(N)=O | 2 | -12 | 4 | 1.1 | 5 | 8
Cc1nc2ccc(-c3nc4cc(N)ccc4o3)cc2[nH]1 | -2 | 78* | 43 | 0.2 | -5 | 60*
NC(=O)C1CCN(Cc2nc(-c3cccs3)no2)CC1 | -1 | · | 4 | · | · | 11
Oc1[nH]c(N=C2N=c3ccccc3=N2)c2ccccc12 | 9 | · | 28 | · | · | 65*
COc1cccc(-c2nc3ccccc3s2)c1 | 3 | 75* | 36 | 0.3 | 12 | 39
CC1CCC2=NN(C(=O)c3ccco3)C(O)(C(F)(F)F)C2C1 (configuration not stated) | 0 | -1 | -10 | 1 | 4 | -3
CNC(=O)CCc1nc(-c2ccc(C(C)(C)C)cc2)no1 | 0 | 58* | 36 | 0.4 | 1 | 31
Cc1cccc(NC2=NC(C)(C)N=C(N)N2)c1 | 0 | -7 | 44 | 1.1 | -7 | 71*
Oc1c(CN2CCCCC2)cc(Br)c2cccnc12 | -2 | 2 | -9 | 1 | 1 | 51*
Cc1[nH]nc(Nc2ccc(Br)cc2)c1[N+](=O)[O-] | 9.2* | · | 15 | · | · | -10
C=C1C(=O)C=C2CN(C(=O)c3ccccc3)[C@@](Cc3ccc(F)cc3)(C(=O)OC)[C@@H]12 | 4 | -12 | 13 | 1.1 | -5 | 73*
c1ccc2[nH]c(-c3ccc4c(c3)OCO4)nc2c1 | · | · | · | · | · | 72*
Cc1ccc2c(CSc3nnc(C4CC4)n3N)cc(=O)oc2c1 | -4 | -8 | -13 | 1.1 | 4 | 8
Clc1ccc(-c2nnc(-c3ccccc3Cl)o2)cc1 | 3 | 74* | 24 | 0.3 | 21 | 47
CCOC(=O)C1CCN(CC(=O)c2c(C)[nH]c3cc(C)ccc23)CC1 | 10* | -3 | -8 | 1 | -15 | -5
SMILES | Wee1 degr inh | FLuc inh counter | PPC-1+TRAIL kill | FLuc stim CS | PKD1 inh | TRAIL sens C8
CCOC(=O)c1cc(-c2ccc3c(c2)OCCO3)n[nH]1 | 7 | 60* | 36 | 0.4 | 3 | 20
COc1cc2c(cc1OC)CN(C(=O)c1ccc3[nH]c(C)c(C)c3c1)CC2 | · | · | · | · | · | 0
Cc1ccc(NC(=O)c2nc(S(=O)(=O)Cc3ccccc3C)ncc2Cl)cc1C | · | · | · | · | · | 58*
Cc1cc(C)cc(-n2c(C)cc(/C=N/NC(=O)CN(c3c(C)cccc3C)S(C)(=O)=O)c2C)c1 | 1 | -7 | 32 | 1.1 | -8 | -6
COc1ccc2cc(CCNC(=O)c3cccs3)c(=O)[nH]c2c1 | 9.5* | -4 | -4 | 1 | -8 | 5
CCc1ccc(NC(=O)C(C)OC(=O)c2cccc(S(=O)(=O)N3CCc4ccccc4C3)c2)cc1 (configuration not stated) | -3 | -1 | 19 | 1 | -2 | -7
Cc1cc(C)nc(Sc2ccc([N+](=O)[O-])cc2[N+](=O)[O-])n1 | 3 | -6 | -5 | 1.1 | 6 | 21
